Calls of active or inactive are those of the source.
Legend:
L6 [1] = experiment: Induction of AMPK-alpha phosphorylation at thr172 in rat L6 cells after 2 hrs by Western blot analysis; assay type: cell-based
In short: (§1)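 Differentiated L6 myotubes treated 2 h with a range of compound concentrations (DMSO vehicle), then lysed in pH 8.0 Tris buffer containing NP-40, EDTA, DTT, PMSF, orthovanadate, NaF and protease inhibitors. Immunoblotted for phospho-AMPKα1/2 (Thr172), total AMPK, phospho-ACC (Ser79) and total ACC.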

L6 [2] = experiment: Induction of AMPK alpha-mediated ACC phosphorylation at ser79 in rat L6 cells after 2 hrs by Western blot analysis; assay type: cell-based; in short: as §1
L6 [3] = experiment: Induction of AMPK-alpha phosphorylation at thr172 in rat L6 cells at 12 uM by Western blot analysis in presence of 10 uM of AMPK inhibitor; assay type: cell-based
In short: (§2)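 L6 myotubes pretreated 10 min with the AMPK inhibitor compound C (10 µM), then exposed to compound for 2 h (DMSO vehicle). Lysates immunoblotted for phospho-AMPKα1/2 (Thr172) and total AMPK.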

L6 [4] = experiment: Increase in beta-oxidation in rat L6 cells assessed as tritiated water production at 12 uM by scintillation counter method; assay type: functional, cell-based
In short: (§3)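 Fatty acid β-oxidation measured in differentiated L6 myotubes treated with compound, using DMSO as vehicle control. 3H2O formed was quantified in a scintillation counter.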

L6 [5] = experiment: Increase in AMPK alpha-mediated GLUT4 translocation into plasma membrane in rat L6 cells assessed as [3H]2-deoxy-glucose uptake after 2 hrs by scintillation counting relative to control; assay type: cell-based
In short: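 2-Deoxy-[3H]D-glucose added for 10 min, then three ice-cold 0.9% NaCl washes. Cytochalasin B (10 µM) blank subtracted. Cells collected in 0.05 N NaOH and counted by scintillation. Expressed as pmol 2-DG/min/mg protein or fold over control. Mean ± S.D. of three experiments.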

L6 [6] = experiment: Induction of AMPK-alpha phosphorylation at thr172 in rat L6 cells at 150 uM by Western blot analysis in presence of 10 uM of AMPK inhibitor; assay type: cell-based; in short: as §2
L6 [7] = experiment: Increase in beta-oxidation in rat L6 cells assessed as tritiated water production at 150 uM by scintillation counting; assay type: functional, cell-based; in short: as §3

Measured: Activity

C=C(CCC=C(C)C)[C@H]1CC[C@]2(C)[C@@H]1[C@H](O)C[C@@H]1[C@@]3(C)C[C@@H](O)[C@H](O[C@@H]4O[C@H](CO)[C@@H](O)[C@H](O)[C@H]4O[C@@H]4O[C@H](CO)[C@@H](O)[C@H](O)[C@H]4O)C(C)(C)[C@@H]3CC[C@]12C
active: L6 [1] Dose-dependent effect | L6 [2] Dose-dependent effect | L6 [3] | L6 [4] | L6 [5] Dose-dependent effect

CC(C)=CC/C=C(\C)[C@H]1CC[C@]2(C)[C@@H]1[C@H](O)C[C@@H]1[C@@]3(C)C[C@@H](O)[C@H](O[C@@H]4O[C@H](CO)[C@@H](O)[C@H](O)[C@H]4O[C@@H]4O[C@H](CO)[C@@H](O)[C@H](O)[C@H]4O)C(C)(C)[C@@H]3CC[C@]12C
active: L6 [1] Dose-dependent effect | L6 [2] Dose-dependent effect | L6 [6] | L6 [7] | L6 [5] Dose-dependent effect

— ChEMBL document CHEMBL1914407, “New dammarane-type glucosides as potential activators of AMP-activated protein kinase (AMPK) from Gynostemma pentaphyllum” (Bioorg Med Chem, 2011)
